Legend:
Histamine H3 receptor = Histamine H3 receptor (Homo sapiens, UniProt Q9Y5N1); test: Displacement of [3H]-N-alpha-methylhistamine from human H3 receptor expressed in CHO-K1 cell membranes after 60 mins by microbeta2 scintillation counting analysis
Method in brief: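 Radioligand binding with [3H]Nα-methylhistamine on membrane preparations from CHO-K1 cells stably expressing human H3 receptor; Ki reported as the mean of two independent experiments ± SEM.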

MAO-A = biological target: T1, MAO-A (Homo sapiens, UniProt P21397); test: Inhibition of human MAO-A expressed in baculovirus infected BTI insect cells at 10 uM using p-tyramine as substrate preincubated for 30 mins followed by substrate addition and measured after 1 hr by fluorescence-based Amplex Red MAO assay relative to control; conditions: probe p-tyramine
T1 sequence (P21397 whole entry): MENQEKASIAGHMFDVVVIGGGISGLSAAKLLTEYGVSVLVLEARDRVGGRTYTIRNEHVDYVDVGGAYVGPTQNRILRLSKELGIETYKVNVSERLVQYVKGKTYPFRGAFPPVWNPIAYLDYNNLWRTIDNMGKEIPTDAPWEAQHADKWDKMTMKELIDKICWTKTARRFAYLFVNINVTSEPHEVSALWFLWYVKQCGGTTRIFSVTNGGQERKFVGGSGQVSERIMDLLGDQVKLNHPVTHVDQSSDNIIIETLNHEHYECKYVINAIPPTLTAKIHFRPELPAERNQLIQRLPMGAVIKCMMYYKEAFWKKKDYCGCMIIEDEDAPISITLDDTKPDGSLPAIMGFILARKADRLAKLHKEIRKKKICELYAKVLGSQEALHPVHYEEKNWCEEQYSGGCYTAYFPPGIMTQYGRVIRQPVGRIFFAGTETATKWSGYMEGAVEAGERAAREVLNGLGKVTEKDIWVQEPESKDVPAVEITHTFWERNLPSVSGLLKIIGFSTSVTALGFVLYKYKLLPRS

[1] = biological target: T2, Amine oxidase [flavin-containing] B (Homo sapiens, UniProt P27338); test: Reversible inhibition of human MAO-B expressed in baculovirus infected BTI insect cells at IC80 preincubated with compound and p-tyramine for 22 mins followed by p-tyramine increase to 1 mM and measured every minute for 5 hrs by fluorescence assay
T2 sequence (P27338 whole entry): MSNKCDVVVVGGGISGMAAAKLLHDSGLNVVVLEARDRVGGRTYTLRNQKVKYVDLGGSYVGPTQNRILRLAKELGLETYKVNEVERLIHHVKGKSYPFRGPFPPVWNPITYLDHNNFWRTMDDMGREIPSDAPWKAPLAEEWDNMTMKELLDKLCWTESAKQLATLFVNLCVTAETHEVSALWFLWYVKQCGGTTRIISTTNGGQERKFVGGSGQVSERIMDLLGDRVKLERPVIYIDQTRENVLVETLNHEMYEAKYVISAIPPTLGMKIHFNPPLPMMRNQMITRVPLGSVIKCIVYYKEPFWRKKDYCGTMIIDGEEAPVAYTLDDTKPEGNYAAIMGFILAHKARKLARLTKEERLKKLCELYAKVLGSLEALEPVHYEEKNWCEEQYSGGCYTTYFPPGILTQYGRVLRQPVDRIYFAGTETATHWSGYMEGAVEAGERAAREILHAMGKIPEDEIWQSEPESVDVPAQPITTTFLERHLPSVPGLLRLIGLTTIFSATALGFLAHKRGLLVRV
Method in brief: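 Reversibility test: hMAO B preincubated with inhibitor in the presence of 10 μM para-tyramine. After 22 min, para-tyramine raised to 1 mM, then fluorescence read every minute for 5 h.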

[2] = biological target: T2, Amine oxidase [flavin-containing] B; test: Inhibition of human MAO-B expressed in baculovirus infected BTI insect cells using p-tyramine as substrate preincubated for 30 mins followed by substrate addition and measured after 1 hr by fluorescence-based Amplex Red MAO assay
[3] = biological target: T2, Amine oxidase [flavin-containing] B; test: Inhibition of human MAO-B expressed in baculovirus infected BTI insect cells at 1 uM using p-tyramine as substrate preincubated for 30 mins followed by substrate addition and measured after 1 hr by fluorescence-based Amplex Red MAO assay relative to control
[4] = biological target: T2, Amine oxidase [flavin-containing] B; test: Non-competitive inhibition of human MAO-B expressed in baculovirus infected BTI insect cells at 0.2 to 20 nM preincubated with compound and p-tyramine for 22 mins followed by p-tyramine increase to 1 mM and measured every minute for 5 hrs by Lineweaver-Burk plot analysis
Method in brief: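 Kinetic mode study: hMAO B activity measured at inhibitor 0, 0.2, 0.5 and 20 nM, each across six para-tyramine concentrations (0.05, 0.1, 0.5, 1.0, 1.5, 2.0 mM) to assign inhibition type.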

Chain of Histamine H3 receptor (Q9Y5N1 whole entry): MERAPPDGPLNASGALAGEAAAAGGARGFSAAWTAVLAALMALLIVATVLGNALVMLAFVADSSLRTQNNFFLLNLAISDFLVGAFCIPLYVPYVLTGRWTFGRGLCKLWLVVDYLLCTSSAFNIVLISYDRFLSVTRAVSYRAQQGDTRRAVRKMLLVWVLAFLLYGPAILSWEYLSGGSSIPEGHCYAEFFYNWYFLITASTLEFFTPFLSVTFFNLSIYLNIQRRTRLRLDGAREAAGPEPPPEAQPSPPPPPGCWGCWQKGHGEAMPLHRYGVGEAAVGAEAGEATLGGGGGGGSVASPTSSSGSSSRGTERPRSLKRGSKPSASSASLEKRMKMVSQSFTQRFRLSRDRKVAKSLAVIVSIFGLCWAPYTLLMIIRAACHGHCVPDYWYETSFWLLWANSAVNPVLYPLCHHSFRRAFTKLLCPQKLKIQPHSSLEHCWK

Row | Ki (Histamine H3 receptor) | inhibition at 1 h, 10 µM (MAO-A) | inhibition (INH) [1] | IC50 [2] | inhibition at 1 µM [3] | inhibition (INH) [4] | Structure (SMILES)
1 | 37 nM | 14% | Active | 19 nM |  |  | CCC(C)(C)c1ccc(OCCCN2CCCCC2)cc1
2 |  |  |  | > 1000 nM | 29% |  | CCC(C)(C)c1ccc(OCCCCCN2CCCC(C)C2)cc1 (configuration not stated)
3 |  |  |  | > 1000 nM | 28% |  | CCC(C)(C)c1ccc(OCCCCCN2CCCCC2)cc1
4 |  |  |  | > 1000 nM | 21% |  | CCC(C)(C)c1ccc(OCCCCCCN2CCCCC2)cc1
5 |  |  |  | > 1000 nM | 37% |  | CCC(C)(C)c1ccc(OCCCCCCCCN2CCC(C)CC2)cc1
6 |  |  |  | 1230 nM |  |  | CCC(C)(C)c1ccc(OCCCCN2CCCC(C)C2)cc1 (configuration not stated)
7 |  |  |  | > 1000 nM | 18% |  | CCC(C)(C)c1ccc(OCCCCCCCN2CCCCC2)cc1
8 |  |  |  | 1490 nM |  |  | CCC(C)(C)c1ccc(OCCCCCCCN2CCCCCC2)cc1
9 |  |  |  | > 1000 nM | 40% |  | CCC(C)(C)c1ccc(OCCCCCCCCN2CCCCCC2)cc1
10 |  |  |  | > 1000 nM | 48% |  | CCC(C)(C)c1ccc(OCCCCCN2CCC(C)CC2)cc1
11 |  | 10% |  | 379 nM |  |  | CCC(C)(C)c1ccc(OCCCCN2CCCCC2)cc1
12 |  |  |  | > 1000 nM | 35% |  | CCC(C)(C)c1ccc(OCCCCCCCN2CCC(C)CC2)cc1
13 |  |  |  | 609 nM |  |  | CCC(C)(C)c1ccc(OCCCCN2CCCCCC2)cc1
14 |  |  |  | 1130 nM |  |  | CCC(C)(C)c1ccc(OCCCCCN2CCCCCC2)cc1
15 |  |  |  | > 1000 nM | 33% |  | CCC(C)(C)c1ccc(OCCCCCCCCN2CCCC(C)C2)cc1 (configuration not stated)
16 |  |  |  | > 1000 nM | 37% |  | CCC(C)(C)c1ccc(OCCCCCCN2CCC(C)CC2)cc1
17 |  |  |  | > 1000 nM | 46% |  | CCC(C)(C)c1ccc(OCCCCCCN2CCCC(C)C2)cc1 (configuration not stated)
18 |  |  |  | > 1000 nM | 35% |  | CCC(C)(C)c1ccc(OCCCCCCCN2CCCC(C)C2)cc1 (configuration not stated)
19 |  |  |  | > 1000 nM | 47% |  | CCC(C)(C)c1ccc(OCCCCN2CCC(C)CC2)cc1
20 |  |  |  | > 1000 nM | 22% |  | CCC(C)(C)c1ccc(OCCCCCCCCN2CCCCC2)cc1
21 |  |  |  | 390 nM |  |  | CCC(C)(C)c1ccc(OCCCCCCN2CCCCCC2)cc1
22 | 437 nM | 5% | Active | 20 nM |  |  | CCC(C)(C)c1ccc(OCCCN2CCCCC2C)cc1 (configuration not stated)
23 | 140 nM | 5% | Active | 22 nM |  |  | CCC(C)(C)c1ccc(OCCCN2C(C)CCCC2C)cc1 (configuration not stated)
24 | 147 nM |  |  | 2070 nM |  |  | CCC(C)(C)c1ccc(OCCCN2CCC(C)CC2)cc1
25 | 298 nM | 12% |  | 65 nM |  |  | CCC(C)(C)c1ccc(OCCCN2CCCCCC2)cc1
26 | 753 nM | 7% |  | 962 nM |  |  | CCC(C)(C)c1ccc(OCCCN2CC(C)CC(C)C2)cc1 (configuration not stated)
27 | > 1000 nM | 7% |  | 417 nM |  |  | CCC(C)(C)c1ccc(OCCCN2CCCC(C)(C)C2)cc1
28 | 100 nM | 11% |  | 428 nM |  |  | CCC(C)(C)c1ccc(OCCCN2CCCC(C)C2)cc1 (configuration not stated)
29 | 63 nM | 5% | Active | 4.5 nM |  | Active | CCC(C)(C)c1ccc(OCCCN2CCCC2)cc1
30 |  |  | Active |  |  |  | C[C@H](NCc1ccc(OCc2cccc(F)c2)cc1)C(N)=O [SAFINAMIDE]

From ChEMBL document CHEMBL4325892, “4-tert-Pentylphenoxyalkyl derivatives - Histamine H3 receptor ligands and monoamine oxidase B inhibitors” (Bioorg Med Chem Lett, 2018)
